Laboratory results published in article PMC3672992 (Therapeutic drug monitoring, 2008).
Where two headings read alike, the source gives them in different places.

Key:
[1] = mild hepatic impairment group; cited from earlier work
[2] = Steady-state pharmacokinetics of unbound lopinavir; assay type: in vivo, human
[3] = Steady-state plasma pharmacokinetics of total lopinavir; assay type: in vivo, human; conditions: for Total lopinavir Ctrough / Total lopinavir tmax: steady-state, median (IQR)
[4] = patients with significant liver fibrosis; cited from earlier work
[5] = Steady-state plasma pharmacokinetics of total ritonavir; assay type: in vivo, human
In short: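 HIV-infected Caucasian adults took protease-inhibitor combination capsules at 400/100 mg twice daily (266/66 mg if under 50 kg) with standardized meals. After at least 2 wk of dosing, blood was drawn predose and 1, 2, 3, 4, 6, 8 and 12 h after the morning dose. EDTA plasma (600g, 10 min) was stored at −80°C and assayed by HPLC-UV (linear 100–16,000 ng/mL). Ctrough is the predose, noncompartmental value.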

[6] = without ritonavir boosting, cited from earlier work
[7] = cited from earlier work
[8] = Group I HIV+/HCV−, n=12, median (IQR)
[9] = Group II HIV+/HCV+, n=18, median (IQR)
[10] = Group III HIV+/HCV+ with cirrhosis, n=6, median (IQR)
[11] = Group III HIV+/HCV+ with cirrhosis, n=9

Compound: Cc1cccc(C)c1OCC(=O)N[C@@H](Cc1ccccc1)[C@@H](O)C[C@H](Cc1ccccc1)NC(=O)[C@H](C(C)C)N1CCCNC1=O [lopinavir]
- Percentage of unbound LPV [1]: 0.89%
- Unbound lopinavir AUCu(0–12) [2, 8]: 0.87 (0.77–1.21) μg*h/mL
- Unbound lopinavir Cu,max [2, 8]: 0.12 (0.10–0.14) μg/mL
- Unbound lopinavir Cu,trough [2, 8]: 0.05 (0.03–0.08) μg/mL
- Unbound lopinavir AUCu(0–12) [2, 9]: 1.21 (0.73–1.43) μg*h/mL
- Unbound lopinavir Cu,max [2, 9]: 0.13 (0.10–0.18) μg/mL
- Unbound lopinavir Cu,trough [2, 9]: 0.07 (0.05–0.10) μg/mL
- Unbound lopinavir AUCu(0–12) [2, 10]: 1.41 (1.14–1.85) μg*h/mL
- Unbound lopinavir Cu,max [2, 10]: 0.16 (0.14–0.18) μg/mL
- Unbound lopinavir Cu,trough [2, 10]: 0.08 (0.03–0.10) μg/mL
- Total lopinavir Ctrough ([3]; Group I HIV+/HCV−, n=24): 7.4 (4.1–10.0) μg/mL
- Total lopinavir Ctrough ([3]; Group II HIV+/HCV+, n=23): 6.4 (4.5–10.1) μg/mL
- Total lopinavir tmax ([3]; Group II HIV+/HCV+, n=23): 4.0 (4.0–6.0) h
- Total lopinavir Ctrough [3, 11]: 7.0 (5.7–7.6) μg/mL
- Total lopinavir tmax [3, 11]: 4.0 (4.0–6.0) h
- Increase in drug clearance (compensatory effect) ([3]; HIV/HCV-coinfected patients with cirrhosis versus HIV+/HCV− patients): ~ 29%

Compound: CCC[C@@]1(CCc2ccccc2)CC(O)=C([C@H](CC)c2cccc(NS(=O)(=O)c3ccc(C(F)(F)F)cn3)c2)C(=O)O1 [tipranavir]
- Change in tipranavir concentrations [4]: significant increase

Compound: CC(C)c1nc(CN(C)C(=O)N[C@H](C(=O)N[C@@H](Cc2ccccc2)C[C@H](O)[C@H](Cc2ccccc2)NC(=O)OCc2cncs2)C(C)C)cs1 [ritonavir]
- Total ritonavir Ctrough ([5]; Group I HIV+/HCV−, n=14, median (IQR)): 0.57 (0.51–0.77) μg/mL
- Total ritonavir Ctrough ([5]; Group II HIV+/HCV+, n=15, median (IQR)): 0.50 (0.23–0.73) μg/mL
- Total ritonavir Ctrough ([5]; Group III HIV+/HCV+ with cirrhosis, n=4, median (IQR)): 0.70 (0.65–0.72) μg/mL

Compound: Cc1c(O)cccc1C(=O)N[C@@H](CSc1ccccc1)[C@H](O)CN1C[C@H]2CCCC[C@H]2C[C@H]1C(=O)NC(C)(C)C [NFV, nelfinavir]
- NFV AUC(0–12) fold higher relative to noncoinfected HIV+ control group ([6]; HIV+/HCV+ patients with cirrhosis): 2.5 fold
- NFV AUC(0–12) fold higher relative to noncoinfected HIV+ control group ([6]; HIV+/HCV+ patients): 1.3 fold

Compound: O=C1Nc2ccc(Cl)cc2[C@@](C#CC2CC2)(C(F)(F)F)O1 [efavirenz]
- Efavirenz plasma concentration ([7]; HCV-coinfected individuals without cirrhosis): 1.9 µg/mL
- Efavirenz plasma concentration ([7]; patients with cirrhosis, P = 0.001): 3.4 µg/mL
